Experimental data as given in ChEMBL document CHEMBL1126561, “Synthesis and biological evaluation of N4-substituted imidazo- and v-triazolo[4,5-d]pyridazine nucleosides” (J Med Chem, 1993).
In brackets after ≈: the same amount, converted by molar mass.

Experiments:
Homo sapiens [1] = species on record: Homo sapiens; experiment: Compound was tested for the inhibition of adenosine transport into human erythrocytes; type: functional
Outline: (§1)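 Inhibitor-stop assay of human erythrocytes (10% suspension, v/v) at room temperature. Analogue (up to 10 μM) was preincubated with triplicate cell aliquots for 10 min, then [8-¹⁴C]adenosine was added (final 10 μM). Uptake was stopped after 0.5 s with ice-cold 750 μM dilazep and centrifugation through oil. Cell radioactivity was counted, corrected for extracellular trapping.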

B16 [2] = experiment: Compound was tested in vitro for growth inhibitory activity against B16 melanoma cell line; type: functional; settings: Mus musculus, read-out: ID50 (the source's name)
Outline: (§2)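 B16 melanoma cells in RPMI-1640 with 15% heat-inactivated FBS and antibiotics, seeded at 2-3 × 10³ cells/well on day 0. Graded analogue (12 concentrations) added day 1, then 3 days at 37 °C. MTT 4 h, formazan dissolved in acidic isopropanol, absorbance read. ID50 from curve fit, eight determinations per concentration.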

B16 [3] = experiment: Compound was tested in vitro for growth inhibitory activity against murine B16 melanoma cell line; type: functional; settings: Mus musculus, read-out: ID50 (the source's name); outline: as §2
L1210 (1565) [4] = experiment: Compound was tested in vitro for growth inhibitory activity against murine L1210 leukemia cell line; type: functional; settings: Mus musculus, read-out: ID50 (the source's name)
Outline: as §2, with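 “Murine L1210” for “B16 melanoma”, “10%” for “15%”, “mercaptoethanol,” for “antibiotics,”, “1” for “2-3”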

[5] = target: T1, Adenosine deaminase (Bos taurus) (UniProt P56658); experiment: Tested for inhibition against calf intestinal mucosa adenosine deaminase (ADA); type: tissue-based; settings: concentration not given here
T1 sequence (whole entry): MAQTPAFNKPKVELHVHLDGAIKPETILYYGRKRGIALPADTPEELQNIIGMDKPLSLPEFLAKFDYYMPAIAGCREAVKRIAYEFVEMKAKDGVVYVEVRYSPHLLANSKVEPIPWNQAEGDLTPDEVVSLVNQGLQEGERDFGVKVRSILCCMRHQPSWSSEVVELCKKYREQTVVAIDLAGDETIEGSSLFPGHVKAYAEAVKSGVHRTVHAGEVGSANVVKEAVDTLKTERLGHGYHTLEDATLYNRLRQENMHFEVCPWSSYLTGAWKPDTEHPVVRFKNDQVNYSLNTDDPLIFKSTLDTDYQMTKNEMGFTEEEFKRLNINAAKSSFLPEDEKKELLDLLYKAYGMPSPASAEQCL
Outline: (§3)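 Calf intestinal mucosa ADA (0.003 unit) in 1 mL of 50 mM potassium phosphate, pH 7.4, at 30 °C. Substrate was 25 μM adenosine, about Km. Analogue tested at 100 μM, reported as percent inhibition.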

[6] = target: T1, Adenosine deaminase (Bos taurus); experiment: Tested for percentage inhibition against adenosine deaminase at the concentration 100 uM; outline: as §3
L1210 (1565) [7] = experiment: Tested in vitro inhibitory activity against murine L 1210 leukemia cells line; type: functional; settings: Mus musculus, read-out: ID50 (the source's name)
Outline: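 L1210 cells in RPMI-1640 with 10% heat-inactivated FBS plus mercaptoethanol (doubling time 12 h); 1 × 10^3 cells seeded day 0, graded analogue concentrations added day 1, cultured 3 days at 37 °C. Growth read by MTT reduction (4 h), formazan in acidic isopropanol; ID50 fitted from 12 concentrations × eight determinations.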

B16 [8] = experiment: Tested in vitro inhibitory activity against murine B16 melanoma cells line; type: functional; settings: Mus musculus, read-out: ID50 (the source's name)
Outline: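 B16 cells maintained in RPMI-1640 with 15% heat-inactivated FBS and antibiotics (doubling time 21 h); 2-3 × 10^3 cells seeded day 0, graded analogue concentrations added day 1, 3 days at 37 °C. MTT 4 h, formazan solubilized in acidic isopropanol, absorbance read; ID50 from curve fit of 12 concentrations, eight determinations each.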

Homo sapiens [9] = species on record: Homo sapiens; experiment: Evaluated for inhibition of adenosine accumulation in human erythrocytes at the concentration of 10 uM of compound; type: functional; outline: as §1

## OC[C@H]1OC(n2nnc3c(NCc4ccccc4)nncc32)[C@H](O)[C@@H]1O (stereo partly specified)
Homo sapiens [1]
  Inhibition: 34%
B16 [2]
  IC50: 35.8 µg/mL (≈ 99.9 µM)

## CN(Cc1cnc2nc(N)nc(N)c2n1)c1ccc(C(=O)N[C@@H](CCC(=O)O)C(=O)O)cc1 [METHOTREXATE]
B16 [3]
  IC50: < 0.1 µg/mL
L1210 (1565) [4]
  IC50: < 0.1 µg/mL

## Nc1nncc2c1nnn2C1O[C@H](CO)[C@@H](O)[C@H]1O (stereo partly specified)
[5]
  inhibition: 7%

## Nc1nncc2c1ncn2[C@@H]1O[C@H](CO)[C@@H](O)[C@H]1O
[6]
  inhibition: 15%

## Nc1ccn([C@@H]2O[C@H](CO)[C@@H](O)[C@@H]2O)c(=O)n1 [CYTARABINE]
L1210 (1565) [7]
  IC50: < 0.1 µg/mL
B16 [8]
  IC50: < 0.1 µg/mL

## O=c1[nH]cc(F)c(=O)[nH]1 [FLUOROURACIL]
L1210 (1565) [7]
  IC50: < 0.1 µg/mL
B16 [8]
  IC50: < 0.1 µg/mL

## OC[C@H]1OC(n2cnc3c(NCc4ccccc4)nncc32)[C@H](O)[C@@H]1O (stereo partly specified)
Homo sapiens [9]
  Inhibition: 45%
